Published values of several laboratories.
Each line is one published result; the experiments were not run side by side.
Target: Serine/threonine-protein kinase TBK1 (TBK1, Homo sapiens, UniProt Q9UHD2)
One construct used (Q9UHD2 1-729): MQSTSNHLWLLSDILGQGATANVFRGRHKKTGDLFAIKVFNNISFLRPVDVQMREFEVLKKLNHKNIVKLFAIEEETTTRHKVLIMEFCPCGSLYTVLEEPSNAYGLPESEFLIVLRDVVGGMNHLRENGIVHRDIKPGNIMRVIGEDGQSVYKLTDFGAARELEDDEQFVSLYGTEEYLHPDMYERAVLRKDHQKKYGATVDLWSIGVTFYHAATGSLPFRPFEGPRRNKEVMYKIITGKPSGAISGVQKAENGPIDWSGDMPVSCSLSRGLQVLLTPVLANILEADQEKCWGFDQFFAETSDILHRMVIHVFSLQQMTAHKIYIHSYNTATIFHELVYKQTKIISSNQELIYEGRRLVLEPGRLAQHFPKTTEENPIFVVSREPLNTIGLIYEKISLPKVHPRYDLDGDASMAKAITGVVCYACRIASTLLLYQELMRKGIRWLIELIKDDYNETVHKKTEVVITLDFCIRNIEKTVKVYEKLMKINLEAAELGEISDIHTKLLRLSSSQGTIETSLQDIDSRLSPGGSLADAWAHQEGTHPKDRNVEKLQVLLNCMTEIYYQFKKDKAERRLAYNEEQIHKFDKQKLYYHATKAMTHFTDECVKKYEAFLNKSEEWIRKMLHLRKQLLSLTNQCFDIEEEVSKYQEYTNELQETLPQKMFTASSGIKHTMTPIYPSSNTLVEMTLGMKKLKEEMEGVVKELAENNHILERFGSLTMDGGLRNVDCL

With C#Cc1cc(-c2cc(Nc3nc(N[C@@H](C)c4ccc(F)cn4)ncc3Cl)n[nH]2)ccc1C=O the inhibition was 5.56% (enzyme activity, inhibitor; 0.2 µM).
For C=CC(=O)N1CCC([C@@H]2CCNc3c(C(N)=O)c(-c4ccc(Oc5ccccc5)cc4)nn32)CC1, the inhibition was 15% (enzyme activity, inhibitor; 1 µM).
Cc1cc(O)c(-c2ccc([C@@H](C)CN(C)C)cc2)c2c1[nH]c(=O)c1sccc12 has an inhibition of -4.68% (enzyme activity, inhibitor; 0.1 µM).
With CCCCC(=O)Nc1ccc(-c2ccc3ncn(CCC)c(=O)c3c2)cn1 the remaining binding was 100% (binding, competition with immobilised ligand; 0.5 µM).
With COc1ccc2[nH]c3c4[nH]c5ccc(OC)cc5c4c4c(c3c2c1)C(=O)NC4=O the remaining binding was 59% (binding; 1 µM).
CC(C)S(=O)(=O)c1ccc2nccc(Nc3ccc4sc(C5CCCC5)nc4c3)c2c1 gave an activity vs control of 114% (enzyme activity, inhibitor; 1 µM).
For C[C@H]1CC[C@H](n2c3cnccc3c3cnc(Nc4ccc5c(n4)CCN(C(=O)CO)C5)nc32)CC1, the remaining signal was 100% (cell-free assay; 1 µM).
For CC#CC(=O)N1CCC[C@H]1c1nc(-c2ccc(C(=O)Nc3ccccn3)cc2)c2c(N)nccn12, the inhibition was 5% (enzyme activity, inhibitor; 1 µM).
